From ChEMBL document CHEMBL1140861, “Short antisense oligonucleotides with novel 2'-4' conformationaly restricted nucleoside analogues show improved potency without increased toxicity in animals” (J Med Chem, 2009) come the findings set out here.

Data set [1] relates to Mus musculus. Briefly: Hepatotoxicity in BALB/c mouse assessed as increase in liver ALT level at 60 mg/kg, ip after 72 hrs. Details: dose 60 mg/kg, route intraperitoneal. The conditions noted are these: in vivo. It counts as toxicity, organism-based.
The test system of data set [2] is Mus musculus. Briefly: Reduction of PTEN mRNA level in BALB/c mouse liver at 60 mg/kg, ip after 72 hrs. It counts as functional, organism-based. Further details: dose 60 mg/kg.
Data set [3] has as its system Mus musculus. Briefly: Reduction of PTEN mRNA level in BALB/c mouse liver at 37 mg/kg, ip after 72 hrs. It counts as functional, organism-based. Details: dose 37 mg/kg.
Data set [4] is filed under the species Mus musculus. The experiment in a line: Binding affinity to mouse PTEN mRNA assessed as melting temperature. In outline: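 Tm of ASO–RNA duplex, i.e. melting temperature of the ASO hybridised to its complementary RNA.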
The test system of another data set is bEND. The experiment in a line: Reduction in mouse PTEN mRNA level expressed in mouse bEND cells. It counts as functional, cell-based. In outline:
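bEND mouse brain endothelial cells transfected with ASO using lipofectin; PTEN mRNA reduction measured over a dose range; IC50 taken from dose-response curves.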

The subject of data set [5] is Mus musculus. Briefly: Reduction of PTEN mRNA level in ip dosed BALB/c mouse liver after 72 hrs. It counts as functional.

pIC50: −log10 of the molar value. Active and inactive are the calls of the source. The calls are words filed in the database; no cut-off is given here. A value given as a limit tells only on which side of the number the result lay.

Regarding `Cc1cn([C@@H]2O[C@@]3(COP(O)(=S)O[C@H]4[C@H]5OC[C@]4(CO)O[C@H]5n4cc(C)c(N)nc4=O)CO[C@@H]2[C@@H]3OP(O)(=S)OC[C@H]2O[C@@H](n3cnc4c(N)ncnc43)[C@H](O)[C@@H]2OP(O)(=S)OC[C@H]2O[C@@H](n3cnc4c(=O)[nH]c(N)nc43)[C@H](O)[C@@H]2OP(O)(=S)OC[C@H]2O[C@@H](n3cnc4c(=O)[nH]c(N)nc43)[C@H](O)[C@@H]2OP(O)(=S)OC[C@H]2O[C@@H](n3cc(C)c(=O)[nH]c3=O)C[C@@H]2OP(O)(=S)OC[C@H]2O[C@@H](n3ccc(N)nc3=O)[C@H](O)[C@@H]2OP(O)(=S)OC[C@H]2O[C@@H](n3ccc(N)nc3=O)[C@H](O)[C@@H]2OP(O)(=S)OC[C@H]2O[C@@H](n3ccc(N)nc3=O)[C@H](O)[C@@H]2OP(O)(=S)OC[C@H]2O[C@@H](n3cnc4c(=O)[nH]c(N)nc43)[C@H](O)[C@@H]2OP(O)(=S)OC[C@H]2O[C@@H](n3cnc4c(=O)[nH]c(N)nc43)[C@H](O)[C@@H]2OP(O)(=S)OC[C@H]2O[C@@H](n3cc(C)c(=O)[nH]c3=O)C[C@@H]2OP(O)(=S)OC[C@@]23CO[C@@H]([C@H](n4cc(C)c(=O)[nH]c4=O)O2)[C@@H]3OP(O)(=S)OC[C@@]23CO[C@@H]([C@H](n4ccc(N)nc4=O)O2)[C@@H]3O)c(=O)nc1N` (stereo partly drawn), the Activity entry in the data set on Mus musculus [1] was “Non-toxic”. Further, the result with Mus musculus [2] and in the data set with Mus musculus [3] was Active.

As a reminder, the pIC50 is the negative decadic logarithm of the IC50, by convention in mol/L. A lower pIC50 goes with a high IC50. A word on the ED50: it is the dose at which the effect has come halfway, by size or by number of responders. For `COCCO[C@@H]1[C@H](O)[C@@H](COP(O)(=S)O[C@H]2[C@@H](OCCOC)[C@H](n3ccc(=O)[nH]c3=O)O[C@@H]2COP(O)(=S)O[C@H]2C[C@H](n3cc(C)c(=O)[nH]c3=O)O[C@@H]2COP(O)(=S)O[C@H]2[C@@H](O)[C@H](n3cnc4c3N=CNC4N)O[C@@H]2COP(O)(=S)O[C@H]2[C@@H](O)[C@H](n3cnc4c(=O)[nH]c(N)nc43)O[C@@H]2COP(O)(=S)O[C@H]2[C@@H](O)[C@H](n3ccc(N)nc3=O)O[C@@H]2COP(O)(=S)O[C@H]2[C@@H](O)[C@H](n3cnc4c(N)ncnc43)O[C@@H]2COP(O)(=S)O[C@H]2[C@@H](O)[C@H](n3ccc(N)nc3=O)O[C@@H]2COP(O)(=S)O[C@H]2[C@@H](O)[C@H](n3cc(C)c(=O)[nH]c3=O)O[C@@H]2COP(O)(=S)O[C@H]2[C@@H](O)[C@H](n3cnc4c(=O)[nH]c(N)nc43)O[C@@H]2COP(O)(=S)O[C@H]2[C@@H](O)[C@H](n3cnc4c(=O)[nH]c(N)nc43)O[C@@H]2COP(O)(=S)O[C@H]2[C@@H](O)[C@H](n3ccc(N)nc3=O)O[C@@H]2COP(O)(=S)O[C@H]2[C@@H](OCCOC)[C@H](n3cc(C)c(N)nc3=O)O[C@@H]2COP(O)(=S)O[C@H]2[C@@H](OCCOC)[C@H](n3ccc(=O)[nH]c3=O)O[C@@H]2COP(=O)(O)O)O[C@H]1n1cc(C)c(N)nc1=O` (stereo partly drawn), the Tm in the data set listed under Mus musculus [4] came out at 50.8 °C. Moreover, the pIC50 in the data set with bEND is < 7.70. The ED50 with Mus musculus [5] was > 45 mg/kg.

As to `COC[C@@H]1O[C@H]2[C@H](n3cc(C)c(N)nc3=O)O[C@]1(COP(O)(=S)O[C@H]1[C@H]3O[C@@H](COC)[C@]1(COP(O)(=S)O[C@H]1C[C@H](n4cc(C)c(=O)[nH]c4=O)O[C@@H]1COP(O)(=S)O[C@H]1[C@@H](O)[C@H](n4cnc5c4N=CNC5N)O[C@@H]1COP(O)(=S)O[C@H]1[C@@H](O)[C@H](n4cnc5c(=O)[nH]c(N)nc54)O[C@@H]1COP(O)(=S)O[C@H]1[C@@H](O)[C@H](n4ccc(N)nc4=O)O[C@@H]1COP(O)(=S)O[C@H]1[C@@H](O)[C@H](n4cnc5c(N)ncnc54)O[C@@H]1COP(O)(=S)O[C@H]1[C@@H](O)[C@H](n4ccc(N)nc4=O)O[C@@H]1COP(O)(=S)O[C@H]1[C@@H](O)[C@H](n4cc(C)c(=O)[nH]c4=O)O[C@@H]1COP(O)(=S)O[C@H]1[C@@H](O)[C@H](n4cnc5c(=O)[nH]c(N)nc54)O[C@@H]1COP(O)(=S)O[C@H]1[C@@H](O)[C@H](n4cnc5c(=O)[nH]c(N)nc54)O[C@@H]1COP(O)(=S)O[C@H]1[C@@H](O)[C@H](n4ccc(N)nc4=O)O[C@@H]1COP(O)(=S)O[C@H]1[C@H]4O[C@@H](COC)[C@]1(COP(O)(=S)O[C@H]1[C@H]5O[C@@H](COC)[C@]1(CO)O[C@H]5n1ccc(=O)[nH]c1=O)O[C@H]4n1cc(C)c(N)nc1=O)O[C@H]3n1ccc(=O)[nH]c1=O)[C@H]2O` (stereo partly drawn), in the data set filed under Mus musculus [4], the Tm was 57.6 °C. Further, in the data set with bEND, the pIC50 is 8.30. Further, in the data set on Mus musculus [5], the ED50 amounted to 25 mg/kg.

For `Cc1cn([C@@H]2O[C@@]3(COP(O)(=S)O[C@H]4[C@H]5OC[C@]4(COP(O)(=S)O[C@@H]4[C@H](O)[C@@H](COP(O)(=S)O[C@H]6[C@@H](O)[C@H](n7cnc8c(=O)[nH]c(N)nc87)O[C@@H]6COP(O)(=S)O[C@H]6[C@@H](O)[C@H](n7ccc(N)nc7=O)O[C@@H]6COP(O)(=S)O[C@H]6[C@@H](O)[C@H](n7ccc(N)nc7=O)O[C@@H]6COP(O)(=S)O[C@H]6C[C@H](n7cc(C)c(=O)[nH]c7=O)O[C@@H]6COP(O)(=S)O[C@H]6[C@@H](O)[C@H](n7ccc(N)nc7=O)O[C@@H]6COP(O)(=S)O[C@H]6C[C@H](n7cc(C)c(=O)[nH]c7=O)O[C@@H]6COP(O)(=S)O[C@H]6[C@@H](O)[C@H](n7cnc8c(=O)[nH]c(N)nc87)O[C@@H]6COP(O)(=S)O[C@H]6[C@@H](O)[C@H](n7cnc8c(=O)[nH]c(N)nc87)O[C@@H]6COP(O)(=S)O[C@H]6[C@@H](O)[C@H](n7cnc8c(N)ncnc87)O[C@@H]6COP(O)(=S)O[C@H]6[C@H]7OC[C@]6(COP(O)(=S)O[C@H]6[C@H]8OC[C@]6(COP(O)(=S)O[C@H]6[C@H]9OC[C@]6(CO)O[C@H]9n6cc(C)c(=O)[nH]c6=O)O[C@H]8n6cc(C)c(=O)[nH]c6=O)O[C@H]7n6cc(C)c(=O)[nH]c6=O)O[C@H]4n4cnc6c(N)ncnc64)O[C@H]5n4cc(C)c(=O)[nH]c4=O)CO[C@@H]2[C@@H]3OP(O)(=S)OC[C@@]23CO[C@@H]([C@H](n4cnc5c(=O)[nH]c(N)nc54)O2)[C@@H]3O)c(=O)nc1N` (stereo partly drawn), the Activity entry in the data set on Mus musculus [1] is reported as “Non-toxic”. For the same compound, the outcome with Mus musculus [2] and with Mus musculus [3] was Active.

With `COC[C@H]1O[C@H]2[C@H](n3cc(C)c(N)nc3=O)O[C@]1(COP(O)(=S)O[C@H]1[C@H]3O[C@H](COC)[C@]1(COP(O)(=S)O[C@H]1C[C@H](n4cc(C)c(=O)[nH]c4=O)O[C@@H]1COP(O)(=S)O[C@H]1[C@@H](O)[C@H](n4cnc5c4N=CNC5N)O[C@@H]1COP(O)(=S)O[C@H]1[C@@H](O)[C@H](n4cnc5c(=O)[nH]c(N)nc54)O[C@@H]1COP(O)(=S)O[C@H]1[C@@H](O)[C@H](n4ccc(N)nc4=O)O[C@@H]1COP(O)(=S)O[C@H]1[C@@H](O)[C@H](n4cnc5c(N)ncnc54)O[C@@H]1COP(O)(=S)O[C@H]1[C@@H](O)[C@H](n4ccc(N)nc4=O)O[C@@H]1COP(O)(=S)O[C@H]1C[C@H](n4cc(C)c(=O)[nH]c4=O)O[C@@H]1COP(O)(=S)O[C@H]1[C@@H](O)[C@H](n4cnc5c(=O)[nH]c(N)nc54)O[C@@H]1COP(O)(=S)O[C@H]1[C@@H](O)[C@H](n4cnc5c(=O)[nH]c(N)nc54)O[C@@H]1COP(O)(=S)O[C@H]1[C@@H](O)[C@H](n4ccc(N)nc4=O)O[C@@H]1COP(O)(=S)O[C@H]1[C@H]4O[C@H](COC)[C@]1(COP(O)(=S)O[C@H]1[C@H]5O[C@H](COC)[C@]1(CO)O[C@H]5n1ccc(=O)[nH]c1=O)O[C@H]4n1cc(C)c(N)nc1=O)O[C@H]3n1ccc(=O)[nH]c1=O)[C@H]2O` (stereo partly drawn), in the data set filed under Mus musculus [4], the Tm came out at 56.9 °C. For the same compound, in the data set on bEND, the negative logarithm of the IC50 (pIC50) is 8.22. This compound also returned an ED50 in the data set with Mus musculus [5] of 29 mg/kg.

Take `COCCO[C@@H]1[C@H](O)[C@@H](COP(O)(=S)O[C@H]2[C@@H](OCCOC)[C@H](n3cc(C)c(N)nc3=O)O[C@@H]2COP(O)(=S)O[C@H]2[C@@H](OCCOC)[C@H](n3cc(C)c(=O)[nH]c3=O)O[C@@H]2COP(O)(=S)O[C@H]2[C@@H](OCCOC)[C@H](n3cc(C)c(=O)[nH]c3=O)O[C@@H]2COP(O)(=S)O[C@H]2[C@@H](OCCOC)[C@H](n3cc(C)c(N)nc3=O)O[C@@H]2COP(O)(=S)O[C@H]2[C@@H](O)[C@H](n3cc(C)c(N)nc3=O)O[C@@H]2COP(O)(=S)O[C@H]2[C@@H](O)[C@H](n3cc(C)c(N)nc3=O)O[C@@H]2COP(O)(=S)O[C@H]2C[C@H](n3cc(C)c(=O)[nH]c3=O)O[C@@H]2COP(O)(=S)O[C@H]2[C@@H](O)[C@H](n3cnc4c(=O)[nH]c(N)nc43)O[C@@H]2COP(O)(=S)O[C@H]2[C@@H](O)[C@H](n3cnc4c(N)ncnc43)O[C@@H]2COP(O)(=S)O[C@@H]2[C@H](O)[C@@H](COP(O)(=S)O[C@H]3[C@@H](O)[C@H](n4cnc5c(=O)[nH]c(N)nc54)O[C@@H]3COP(O)(=S)O[C@H]3[C@@H](O)[C@H](n4cnc5c(=O)[nH]c(N)nc54)O[C@@H]3COP(O)(=S)O[C@H]3C[C@H](n4cc(C)c(=O)[nH]c4=O)O[C@@H]3COP(O)(=S)O[C@H]3C[C@H](n4cc(C)c(=O)[nH]c4=O)O[C@@H]3COP(O)(=S)O[C@H]3[C@@H](OCCOC)[C@H](n4cc(C)c(=O)[nH]c4=O)O[C@@H]3COP(O)(=S)O[C@H]3[C@@H](OCCOC)[C@H](n4cc(C)c(N)nc4=O)O[C@@H]3COP(O)(=S)O[C@H]3[C@@H](OCCOC)[C@H](n4ccc(N)nc4=O)O[C@@H]3COP(O)(=S)O[C@H]3[C@@H](OCCOC)[C@H](n4cc(C)c(N)nc4=O)O[C@@H]3COP(O)(=S)O[C@H]3[C@@H](OCCOC)[C@H](n4cc(C)c(N)nc4=O)O[C@@H]3CO)O[C@H]2n2cnc3c(N)ncnc32)O[C@H]1n1cc(C)c(N)nc1=O` (stereo partly drawn): the Activity result in the data set with Mus musculus [1] was “Non-toxic”. The result in the data set with Mus musculus [2] and in the data set on Mus musculus [3] was Active.
